Data reported in ChEMBL document CHEMBL4689842, “EUbOPEN Chemogenomics Library wave 1” (2021).
“And” between values parts separate entries of the source, which are not always exact repeats. Equal entries are not always repeated.

System: HEK-293T
Assay: Multiplex assay against HEK293T;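 for Population Tubulin-Different-Phenotype (%): share of the cells with healthy nuclei that show this phenotype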
Format: toxicity, cell-based
Conditions: human
In short: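 Four dyes were applied at seeding to live cells: Hoechst33342, BioTracker Green Microtubule Cytoskeleton Dye, MitoTracker Red and Annexin V Alexa Fluor 680. Imaging after compound addition used a CQ1 microscope at 37°C and 5% CO2. CellPathfinder machine-learning gating then sorted cells into Hoechst high-intensity objects or normal cells, normal cells into healthy, pyknosed or fragmented nuclei, and pyknosed cells into mitotic or apoptotic, with tubulin, mitochondrial-mass and membrane-permeability phenotypes given as per cents of healthy-nucleus cells.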

[1] = 12 h, 1 µM, compound concentration 1 uM, replicate 1
[2] = 12 h, 1 µM, compound concentration 1 uM, replicate 2
[3] = 24 h, 1 µM, compound concentration 1 uM, replicate 1
[4] = 24 h, 1 µM, compound concentration 1 uM, replicate 2
[5] = 12 h, 10 µM, compound concentration 10 uM, replicate 1
[6] = 12 h, 10 µM, compound concentration 10 uM, replicate 2
[7] = 24 h, 10 µM, compound concentration 10 uM, replicate 1
[8] = 24 h, 10 µM, compound concentration 10 uM, replicate 2
[9] = 48 h, 1 µM, compound concentration 1 uM, replicate 1
[10] = 48 h, 1 µM, compound concentration 1 uM, replicate 2
[11] = 48 h, 10 µM, compound concentration 10 uM, replicate 1
[12] = 48 h, 10 µM, compound concentration 10 uM, replicate 2

CN([C@@H](Cc1ccc(OS(=O)(=O)c2cccc3cnccc23)cc1)C(=O)N1CCN(c2ccccc2)CC1)S(=O)(=O)c1cccc2cnccc12
Population Apoptotic (%) [1]: 32% and 22% | Population Fragmented Nuclei (%) [1]: 26% and 15% | Population Healthy Nuclei (%) [1]: 31% and 38% | Population Hoechst High Intensity Objects (%) [1]: 18% and 15% | Population Membrane Permeable-Phenotype (%) [1]: 34% and 31% | Population Mitochondria Different-Phenotype (%) [1]: 22% | Population Mitotic Cells (%) [1]: 67% and 77% | Population Normal (%) [1]: 81% and 84% | Population Pyknosed Nuclei (%) [1]: 42% and 46% | Population Tubulin-Different-Phenotype (%) [1]: 77% and 86% | Total Cell Count [1]: 417 and 601 | Population Apoptotic (%) [2]: 15% and 13% | Population Fragmented Nuclei (%) [2]: 2% and 3% | Population Healthy Nuclei (%) [2]: 73% | Population Hoechst High Intensity Objects (%) [2]: 3% and 2% | Population Membrane Permeable-Phenotype (%) [2]: 28% and 27% | Population Mitochondria Different-Phenotype (%) [2]: 34% and 43% | Population Mitotic Cells (%) [2]: 84% and 86% | Population Normal (%) [2]: 96% and 97% | Population Pyknosed Nuclei (%) [2]: 23% and 22% | Population Tubulin-Different-Phenotype (%) [2]: 97% | Total Cell Count [2]: 993 and 1067 | Population Apoptotic (%) [3]: 39% and 33% | Population Fragmented Nuclei (%) [3]: 22% and 14% | Population Healthy Nuclei (%) [3]: 46% and 51% | Population Hoechst High Intensity Objects (%) [3]: 14% and 13% | Population Membrane Permeable-Phenotype (%) [3]: 20% | Population Mitochondria Different-Phenotype (%) [3]: 50% and 32% | Population Mitotic Cells (%) [3]: 60% and 66% | Population Normal (%) [3]: 85% and 86% | Population Pyknosed Nuclei (%) [3]: 31% and 33% | Population Tubulin-Different-Phenotype (%) [3]: 88% and 94% | Total Cell Count [3]: 402 and 587 | Population Apoptotic (%) [4]: 11% | Population Fragmented Nuclei (%) [4]: 9% and 3% | Population Healthy Nuclei (%) [4]: 75% and 68% | Population Hoechst High Intensity Objects (%) [4]: 2% and 5% | Population Membrane Permeable-Phenotype (%) [4]: 25% and 18% | Population Mitochondria Different-Phenotype (%) [4]: 40% and 37% | Population Mitotic Cells (%) [4]: 88% | Population Normal (%) [4]: 97% and 94% | Population Pyknosed Nuclei (%) [4]: 15% and 28% | Population Tubulin-Different-Phenotype (%) [4]: 98% and 96% | Total Cell Count [4]: 1327 and 1023

CN(C)C(=O)C(CCN1CCC(O)(c2ccc(Cl)cc2)CC1)(c1ccccc1)c1ccccc1.Cl [LOPERAMIDE HYDROCHLORIDE]
Population Apoptotic (%) [1]: 70% | Population Fragmented Nuclei (%) [1]: 10% | Population Healthy Nuclei (%) [1]: 37% | Population Hoechst High Intensity Objects (%) [1]: 16% | Population Membrane Permeable-Phenotype (%) [1]: 2% | Population Mitochondria Different-Phenotype (%) [1]: 92% | Population Mitotic Cells (%) [1]: 29% | Population Normal (%) [1]: 83% | Population Pyknosed Nuclei (%) [1]: 51% | Population Tubulin-Different-Phenotype (%) [1]: 83% | Total Cell Count [1]: 254 | Population Apoptotic (%) [2]: 56% | Population Fragmented Nuclei (%) [2]: 4% | Population Healthy Nuclei (%) [2]: 30% | Population Hoechst High Intensity Objects (%) [2]: 0% | Population Membrane Permeable-Phenotype (%) [2]: 6% | Population Mitochondria Different-Phenotype (%) [2]: 95% | Population Mitotic Cells (%) [2]: 43% | Population Normal (%) [2]: 99% | Population Pyknosed Nuclei (%) [2]: 65% | Population Tubulin-Different-Phenotype (%) [2]: 85% | Total Cell Count [2]: 208 | Population Apoptotic (%) [5]: 91% | Population Fragmented Nuclei (%) [5]: 10% | Population Healthy Nuclei (%) [5]: 7% | Population Hoechst High Intensity Objects (%) [5]: 20% | Population Membrane Permeable-Phenotype (%) [5]: 0% | Population Mitochondria Different-Phenotype (%) [5]: 100% | Population Mitotic Cells (%) [5]: 8% | Population Normal (%) [5]: 79% | Population Pyknosed Nuclei (%) [5]: 82% | Population Tubulin-Different-Phenotype (%) [5]: 86% | Total Cell Count [5]: 258 | Population Apoptotic (%) [6]: 98% | Population Fragmented Nuclei (%) [6]: 6% | Population Hoechst High Intensity Objects (%) [6]: 15% | Population Mitotic Cells (%) [6]: 1% | Population Normal (%) [6]: 84% | Population Pyknosed Nuclei (%) [6]: 86% | Population Tubulin-Different-Phenotype (%) [6]: 70% | Total Cell Count [6]: 158 | Population Apoptotic (%) [3]: 73% | Population Fragmented Nuclei (%) [3]: 11% | Population Healthy Nuclei (%) [3]: 35% | Population Hoechst High Intensity Objects (%) [3]: 16% | Population Membrane Permeable-Phenotype (%) [3]: 1% | Population Mitochondria Different-Phenotype (%) [3]: 90% | Population Mitotic Cells (%) [3]: 26% | Population Normal (%) [3]: 83% | Population Pyknosed Nuclei (%) [3]: 53% | Population Tubulin-Different-Phenotype (%) [3]: 80% | Total Cell Count [3]: 259 | Population Apoptotic (%) [4]: 65% | Population Fragmented Nuclei (%) [4]: 3% | Population Healthy Nuclei (%) [4]: 48% | Population Hoechst High Intensity Objects (%) [4]: 0% | Population Membrane Permeable-Phenotype (%) [4]: 3% | Population Mitochondria Different-Phenotype (%) [4]: 94% | Population Mitotic Cells (%) [4]: 34% | Population Normal (%) [4]: 99% | Population Pyknosed Nuclei (%) [4]: 47% | Population Tubulin-Different-Phenotype (%) [4]: 89% | Total Cell Count [4]: 242 | Population Apoptotic (%) [7]: 88% | Population Fragmented Nuclei (%) [7]: 16% | Population Healthy Nuclei (%) [7]: 8% | Population Hoechst High Intensity Objects (%) [7]: 23% | Population Membrane Permeable-Phenotype (%) [7]: 0% | Population Mitochondria Different-Phenotype (%) [7]: 100% | Population Mitotic Cells (%) [7]: 11% | Population Normal (%) [7]: 76% | Population Pyknosed Nuclei (%) [7]: 75% | Population Tubulin-Different-Phenotype (%) [7]: 73% | Total Cell Count [7]: 297 | Population Apoptotic (%) [8]: 96% | Population Fragmented Nuclei (%) [8]: 7% | Population Hoechst High Intensity Objects (%) [8]: 12% | Population Mitochondria Different-Phenotype (%) [8]: 91% | Population Mitotic Cells (%) [8]: 3% | Population Normal (%) [8]: 87% | Population Pyknosed Nuclei (%) [8]: 84% | Population Tubulin-Different-Phenotype (%) [8]: 75% | Total Cell Count [8]: 162 | Population Apoptotic (%) [9]: 75% | Population Fragmented Nuclei (%) [9]: 16% | Population Healthy Nuclei (%) [9]: 45% | Population Hoechst High Intensity Objects (%) [9]: 16% | Population Membrane Permeable-Phenotype (%) [9]: 0% | Population Mitochondria Different-Phenotype (%) [9]: 86% | Population Mitotic Cells (%) [9]: 24% | Population Normal (%) [9]: 83% | Population Pyknosed Nuclei (%) [9]: 37% | Population Tubulin-Different-Phenotype (%) [9]: 80% | Total Cell Count [9]: 322 | Population Apoptotic (%) [10]: 71% | Population Fragmented Nuclei (%) [10]: 6% | Population Healthy Nuclei (%) [10]: 69% | Population Hoechst High Intensity Objects (%) [10]: 3% | Population Membrane Permeable-Phenotype (%) [10]: 1% | Population Mitochondria Different-Phenotype (%) [10]: 83% | Population Mitotic Cells (%) [10]: 28% | Population Normal (%) [10]: 96% | Population Pyknosed Nuclei (%) [10]: 23% | Population Tubulin-Different-Phenotype (%) [10]: 89% | Total Cell Count [10]: 305 | Population Apoptotic (%) [11]: 85% | Population Fragmented Nuclei (%) [11]: 25% | Population Healthy Nuclei (%) [11]: 0% | Population Hoechst High Intensity Objects (%) [11]: 24% | Population Membrane Permeable-Phenotype (%) [11]: 0% | Population Mitochondria Different-Phenotype (%) [11]: 100% | Population Mitotic Cells (%) [11]: 14% | Population Normal (%) [11]: 75% | Population Pyknosed Nuclei (%) [11]: 73% | Population Tubulin-Different-Phenotype (%) [11]: 0% | Total Cell Count [11]: 315 | Population Apoptotic (%) [12]: 98% | Population Fragmented Nuclei (%) [12]: 9% | Population Healthy Nuclei (%) [12]: 7% | Population Hoechst High Intensity Objects (%) [12]: 19% | Population Mitochondria Different-Phenotype (%) [12]: 90% | Population Mitotic Cells (%) [12]: 1% | Population Normal (%) [12]: 80% | Population Pyknosed Nuclei (%) [12]: 82% | Population Tubulin-Different-Phenotype (%) [12]: 72% | Total Cell Count [12]: 181
